In ChEMBL document CHEMBL1148481, “Linker length modulates DNA cross-linking reactivity and cytotoxic potency of C8/C8' ether-linked C2-exo-unsaturated pyrrolo[2,1-c][1,4]benzodiazepine (PBD) dimers” (J Med Chem, 2004):

Legend:
[1] = test system: Nucleic Acid; assay: Thermal stabilization of duplex form of calf thymus DNA after incubation for 0 hours; assay type: functional; settings: Bos taurus
How it was run: (§1)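 UV melting of calf thymus DNA (100 μM phosphate, 50 μM bp) with ligand at 20 μM (ligand:DNA 1:5) in pH 7.00 buffer (10 mM sodium phosphate, 1 mM EDTA), ≤0.6% v/v MeOH with correction. Samples were preincubated at 37 °C for the stated time, heated at 1 °C/min over 45–98 °C and monitored at 260 nm. ΔTm is the midpoint shift versus free DNA, from at least three determinations.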

[2] = Compound was tested for inhibition of restriction endonuclease BamH1 enzyme at a concentration of 17.5 uM;Inhibited
How it was run: (§2)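 BamHI protection assay: a 512-bp PvuII plasmid fragment with a single BamHI site (500 ng) was incubated with the PBD (methanol stock 10 mM) for 16 h at 37 °C. It was then digested with BamHI (10 units) for 1 h at 37 °C. Cut and uncut DNA were resolved on a 1% agarose TBE gel, stained with ethidium bromide, and the cut fraction was quantified versus dose.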

[3] = test system: Nucleic Acid; assay: Thermal stabilization of duplex form of calf thymus DNA after incubation for 4 hours; assay type: functional; settings: Bos taurus; how it was run: as §1
[4] = test system: Nucleic Acid; assay: Thermal stabilization of duplex form of calf thymus DNA after incubation for 18 hours; assay type: functional; settings: Bos taurus; how it was run: as §1
[5] = test system: Nucleic Acid; assay: Compound dose required to induce 50 percent cross linking in naked plasmid pBR322 DNA following incubation with agent for 2 hours at 37 degree C; assay type: functional
How it was run: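 Denatured at 90 °C for 2.5 min in 30% DMSO and run on 0.8% agarose, 40 V, 14–16 h. Autoradiography and laser densitometry of double- vs single-stranded bands gave dose–response curves; mean of ≥3 experiments.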

[6] = test system: K562; assay: Dose required to induce 50 percent decrease in tail moment of the DNA of K562 cells following a 1 hour treatment; assay type: functional, Homo sapiens
How it was run: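 Alkaline Comet assay in K562 cells after 1 h drug exposure, done on ice in subdued light. Cells were irradiated (10 Gy), embedded in agarose, lysed 1 h at pH 10.5, held in alkali 45 min and electrophoresed 25 min at pH 12.5. Slides were propidium iodide stained; 25 cells per duplicate slide. Value is the dose giving 50% decrease in tail moment relative to irradiated controls.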

[7] = test system: K562; assay: Inhibitory concentration against human K562 leukemia cells following incubation for 1 hour; assay type: functional, cell-based; settings: K562, 1 h
How it was run: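 K562 cells in RPMI 1640 with 10% FCS and 2 mM glutamine were exposed to drug for 1 h at 37 °C in the dark, then washed. They were plated at 10⁴ cells/well (8 wells per sample) and grown 4 days. MTT was added for 5 h, formazan dissolved in DMSO, and OD read at 550 nm. IC50 is the dose reducing OD to 50% of control.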

[8] = Compound was tested for percentage inhibition of restriction endonuclease BamH1 enzyme at a concentration of 25 uM;Inhibited
[9] = Compound was tested for inhibition of restriction endonuclease BamH1 enzyme at a concentration of 25 uM;Inhibited; how it was run: as §2
[10] = test system: UO-31; assay: Compound was tested for 50% growth inhibition against human renal cancer UO-31 cell line; assay type: functional
[11] = test system: CCRF-CEM; assay: Compound was tested for 50% growth inhibition against human leukemia CCRF-CEM cell line; assay type: functional
[12] = test system: EKVX; assay: Compound was tested for 50% growth inhibition against human non-small cell lung cancer EKVX cell line; assay type: functional
[13] = test system: SK-MEL-28; assay: Compound was tested for 50% growth inhibition against human melanoma SK-MEL-28 cell line; assay type: functional
[14] = test system: OVCAR-5; assay: Compound was tested for 50% growth inhibition against human ovarian cancer OVCAR-5 cell line; assay type: functional
[15] = test system: HOP-62; assay: Compound was tested for 50% growth inhibition against human non-small cell lung cancer HOP-62 cell line; assay type: functional
[16] = test system: HL-60; assay: Compound was tested for 50% growth inhibition against human leukemia […] cell line; assay type: functional
[17] = test system: MCF7; assay: Compound was tested for 50% growth inhibition against human breast cancer MCF-7 cell line; assay type: functional
[18] = test system: PC-3; assay: Compound was tested for 50% growth inhibition against human prostate cancer PC-3 cell line; assay type: functional
[19] = test system: NCI-H226; assay: Compound was tested for 50% growth inhibition against human non-small cell lung cancer NCI-H226 cell line; assay type: functional
[20] = test system: MDA-N; assay: Compound was tested for 50% growth inhibition against human breast cancer MDA-N cell line; assay type: functional
[21] = test system: U-251; assay: Compound was tested for 50% growth inhibition against human CNS cancer U251 cell line; assay type: functional
[22] = test system: CAKI-1; assay: Compound was tested for 50% growth inhibition against human renal cancer CAKI-1 cell line; assay type: functional
[23] = test system: SN12C; assay: Compound was tested for 50% growth inhibition against human renal cancer […] cell line; assay type: functional
[24] = test system: A549; assay: Compound was tested for 50% growth inhibition against human non-small cell lung cancer A549/ATCC cell line; assay type: functional
[25] = test system: M14; assay: Compound was tested for 50% growth inhibition against human melanoma M14 cell line; assay type: functional
[26] = test system: HCT-15; assay: Compound was tested for 50% growth inhibition against human colon cancer HCT-15 cell line; assay type: functional
[27] = test system: KM12; assay: Compound was tested for 50% growth inhibition against human colon cancer KM12 cell line; assay type: functional
[28] = test system: HT-29; assay: Compound was tested for 50% growth inhibition against human colon cancer HT-29 cell line; assay type: functional
[29] = test system: SNB-19; assay: Compound was tested for 50% growth inhibition against human CNS cancer SNB-19 cell line; assay type: functional
[30] = test system: SK-OV-3; assay: Compound was tested for 50% growth inhibition against human ovarian cancer SK-OV-3 cell line; assay type: functional
[31] = test system: Hs-578T; assay: Compound was tested for 50% growth inhibition against human breast cancer HS 578T cell line; assay type: functional
[32] = test system: MOLT-4; assay: Compound was tested for 50% growth inhibition against human leukemia MOLT-4 cell line; assay type: functional
[33] = test system: A498; assay: Compound was tested for 50% growth inhibition against human renal cancer A498 cell line; assay type: functional
[34] = test system: ACHN; assay: Compound was tested for 50% growth inhibition against human renal cancer ACHN cell line; assay type: functional
[35] = test system: SF-268; assay: Compound was tested for 50% growth inhibition against human CNS cancer SF-268 cell line; assay type: functional
[36] = test system: Malme-3M; assay: Compound was tested for 50% growth inhibition against human melanoma MALME-3M cell line; assay type: functional
[37] = test system: DU-145; assay: Compound was tested for 50% growth inhibition against human prostate cancer DU-145 cell line; assay type: functional
[38] = test system: IGROV-1; assay: Compound was tested for 50% growth inhibition against human ovarian cancer IGROVI cell line; assay type: functional
[39] = test system: SF-539; assay: Compound was tested for 50% growth inhibition against human CNS cancer SF-539 cell line; assay type: functional
[40] = test system: NCI-H23; assay: Compound was tested for 50% growth inhibition against human non-small cell lung cancer NCI-H23 cell line; assay type: functional
[41] = test system: BT-549; assay: Compound was tested for 50% growth inhibition against human breast cancer BT-549 cell line; assay type: functional
[42] = test system: TK-10; assay: Compound was tested for 50% growth inhibition against human renal cancer TK-10 cell line; assay type: functional
[43] = test system: SW-620; assay: Compound was tested for 50% growth inhibition against human colon cancer SW 620 cell line; assay type: functional
[44] = test system: MDA-MB-231; assay: Compound was tested for 50% growth inhibition against human breast cancer MDA-MB-231/ATCC cell line; assay type: functional
[45] = test system: T47D; assay: Compound was tested for 50% growth inhibition against human breast cancer T-47D cell line; assay type: functional
[46] = Compound was tested for inhibition of restriction endonuclease BamH1 enzyme at a concentration of 10 uM;Inhibited; how it was run: as §2
[47] = test system: 786-0; assay: Compound was tested for 50% growth inhibition against human renal cancer 786-0 cell line; assay type: functional
[48] = test system: COLO 205; assay: Compound was tested for 50% growth inhibition against human colon cancer COLO 205 cell line; assay type: functional
[49] = test system: LOX IMVI; assay: Compound was tested for 50% growth inhibition against human melanoma LOXIMVI cell line; assay type: functional
[50] = test system: SF-295; assay: Compound was tested for 50% growth inhibition against human CNS cancer SF-295 cell line; assay type: functional
[51] = test system: HCC 2998; assay: Compound was tested for 50% growth inhibition against human colon cancer HCC2998 cell line; assay type: functional
[52] = test system: SK-MEL-5; assay: Compound was tested for 50% growth inhibition against human melanoma SK-MEL-5 cell line; assay type: functional
[53] = test system: UACC-257; assay: Compound was tested for 50% growth inhibition against human melanoma UACC-257 cell line; assay type: functional
[54] = test system: SR; assay: Compound was tested for 50% growth inhibition against human leukemia SR cell line; assay type: functional
[55] = test system: NCI-H460; assay: Compound was tested for 50% growth inhibition against human non-small cell lung cancer NCI-H460 cell line; assay type: functional
[56] = test system: OVCAR-3; assay: Compound was tested for 50% growth inhibition against human ovarian cancer OVCAR-3 cell line; assay type: functional
[57] = test system: NCI/ADR-RES; assay: Compound was tested for 50% growth inhibition against human breast cancer NCI/ADR-RES cell line; assay type: functional
[58] = test system: OVCAR-8; assay: Compound was tested for 50% growth inhibition against human ovarian cancer OVCAR-8 cell line; assay type: functional
[59] = test system: HCT-116; assay: Compound was tested for 50% growth inhibition against human colon cancer HCT116 cell line; assay type: functional
[60] = test system: RPMI-8226; assay: Compound was tested for 50% growth inhibition against human leukemia RPMI-8226 cell line; assay type: functional
[61] = test system: NCI-H322M; assay: Compound was tested for 50% growth inhibition against human non-small cell lung cancer NCI-H322M cell line; assay type: functional
[62] = test system: HOP-92; assay: Compound was tested for 50% growth inhibition against human non-small cell lung cancer […] cell line; assay type: functional

## C=C1C[C@H]2C=Nc3cc(OCCCOc4cc5c(cc4OC)C(=O)N4CC(=C)C[C@H]4C=N5)c(OC)cc3C(=O)N2C1 [SJG-136]
[1]
  ΔTm: 25.7 °C
[2]
  Activity: Inhibited
[3]
  ΔTm: 31.9 °C
[4]
  ΔTm: 33.6 °C
[5]
  C50: 0.045 µM
[6]
  C50: 0.03 µM
[7]
  IC50: 43 nM

## Cc1ccc2c(c1O)NC(O)C1CC(/C=C/C(N)=O)=CN1C2=O (stereo unspecified)
[8]
  inhibition: 12%

## C/C=C1\C[C@H]2C=Nc3cc(O)c(OC)cc3C(=O)N2C1
[1]
  ΔTm: 1 °C
[3]
  ΔTm: 2.4 °C
[4]
  ΔTm: 2.6 °C

## COc1cc2c(cc1OCCCOc1cc3c(cc1OC)C(=O)N1CCC[C@H]1C=N3)N=C[C@@H]1CCCN1C2=O [DSB-120]
[1]
  ΔTm: 10.2 °C
[3]
  ΔTm: 13.1 °C
[4]
  ΔTm: 15.1 °C
[5]
  C50: 0.055 µM
[9]
  Activity: Inhibited
[7]
  IC50: 200 nM

## COc1cc2c(cc1OCCCCCOc1cc3c(cc1OC)C(=O)N1CCC[C@H]1C=N3)N=C[C@@H]1CCCN1C2=O
[1]
  ΔTm: 3.3 °C
[3]
  ΔTm: 5.9 °C
[4]
  ΔTm: 9.4 °C
[5]
  C50: 0.07 µM
[7]
  IC50: 500 nM

## C=C1C[C@H]2C=Nc3cc(OCCCCCOc4cc5c(cc4OC)C(=O)N4CC(=C)C[C@H]4C=N5)c(OC)cc3C(=O)N2C1
[10]
  GI50: 0.251 nM
[11]
  GI50: 0.00646 nM
[12]
  GI50: 1.58 nM
[1]
  ΔTm: 24.9 °C
[13]
  GI50: 0.219 nM
[14]
  GI50: 0.309 nM
[15]
  GI50: 0.117 nM
[16]
  GI50: 0.0148 nM
[3]
  ΔTm: 25.5 °C
[17]
  GI50: 0.0933 nM
[18]
  GI50: 0.617 nM
[19]
  GI50: 0.162 nM
[20]
  GI50: 0.209 nM
[21]
  GI50: 0.0427 nM
[22]
  GI50: 0.178 nM
[23]
  GI50: 0.0269 nM
[4]
  ΔTm: 25.8 °C
[24]
  GI50: 0.123 nM
[25]
  GI50: 0.141 nM
[26]
  GI50: 1.74 nM
[27]
  GI50: 0.245 nM
[5]
  C50: 0.004 µM
[28]
  GI50: 0.224 nM
[29]
  GI50: 0.105 nM
[30]
  GI50: 0.162 nM
[6]
  C50: 0.009 µM
[31]
  GI50: 0.302 nM
[32]
  GI50: 0.012 nM
[33]
  GI50: 0.224 nM
[34]
  GI50: 0.0251 nM
[35]
  GI50: 0.0501 nM
[36]
  GI50: 0.162 nM
[37]
  GI50: 0.049 nM
[38]
  GI50: 0.0049 nM
[39]
  GI50: 0.0363 nM
[40]
  GI50: 0.0832 nM
[41]
  GI50: 0.162 nM
[7]
  IC50: < 1 nM
[42]
  GI50: 0.295 nM
[43]
  GI50: 0.288 nM
[44]
  GI50: 0.371 nM
[45]
  GI50: 0.0199 nM
[46]
  Activity: Inhibited
[47]
  GI50: 0.0977 nM
[48]
  GI50: 0.166 nM
[49]
  GI50: 0.0549 nM
[50]
  GI50: 0.038 nM
[51]
  GI50: 0.186 nM
[52]
  GI50: 0.245 nM
[53]
  GI50: 0.525 nM
[54]
  GI50: < 0.001 nM
[55]
  GI50: 0.0955 nM
[56]
  GI50: 0.2 nM
[57]
  GI50: 7.94 nM
[58]
  GI50: 0.195 nM
[59]
  GI50: 0.174 nM
[60]
  GI50: 0.186 nM
[61]
  GI50: 0.468 nM
[62]
  GI50: 0.112 nM
